The values that follow come from ChEMBL document CHEMBL4406895, “Discovery of amide-bridged pyrrolo[2,3-d]pyrimidines as tumor targeted classical antifolates with selective uptake by folate receptor α and inhibition of de novo purine nucleotide biosynthesis” (Bioorg Med Chem, 2019).

Assay [1] is described as follows: Antiproliferative activity in Chinese hamster R2 cells deficient in RFC, PCFT, and FRalpha assessed as reduction in cell growth after 96 hrs by Cell-Titer Blue assay. It counts as cell-based. The following applies: Cricetulus griseus, R2, 96 h. In a few lines: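 CHO sublines were transfected lines kept with 1 mg/ml G418 (R2 is the transporter-null parent). Cells were exposed to 0–1000 nM drug for 96 h at 37 °C, 5% CO2, in folate-free RPMI with 10% dFBS and 25 nM leucovorin. CellTiter-Blue fluorescence read at ex 560/em 590 nm. IC50 is 50% loss of growth from dose–response curves, mean ± SE of 3–10 experiments.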

Assay [2] can be described thus: Binding affinity to human FRalpha/RFC/PCFT expressed in KB cells assessed as antiproliferative activity measured as reduction in cell growth after 96 hrs by Cell-Titer Blue assay. It counts as cell-based. In a few lines: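 RT16 cells were precultured 72 h in folate-free RPMI with 10% dFBS; KB cells were maintained in folate-free RPMI with 10% FBS. Drug at 0–1000 nM for 96 h at 37 °C, 5% CO2, with 2 nM leucovorin. Parallel wells had 200 nM folic acid to block FR uptake. CellTiter-Blue fluorescence (ex 560/em 590 nm). IC50 from dose–response, mean ± SE of 3–10 experiments.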

The test system of assay [3] is KB. Briefly: Antiproliferative activity against human KB cells at 0.1 to 10000 nM after 96 hrs in presence of 60 uM adenosine by Cell-Titer blue assay. Type of assay: functional, cell-based. In a few lines: (§1)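 KB cells grown in folate-, nucleoside- and glycine-free RPMI 1640 with 10% dialyzed FBS, L-glutamine, antibiotics and 2 nM leucovorin across a drug concentration range. Protectants: thymidine 10 μM, glycine 130 μM, adenosine 60 μM or AICA 320 μM. Parallel incubations had no additions. Viable cells read by CellTiter-Blue fluorescence. At least triplicate experiments.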

In assay [4] the test system is KB. Description: Antiproliferative activity against human KB cells at 0.1 to 10000 nM after 96 hrs in presence of 10 uM thymidine by Cell-Titer blue assay. Type of assay: functional, cell-based. In a few lines:
as §1

Assay [5] deals with KB. Description: Antiproliferative activity against human KB cells at 0.1 to 10000 nM after 96 hrs in presence of 130 uM glycine by Cell-Titer blue assay. It counts as functional, cell-based. In a few lines:
as §1

Assay [6] relates to KB. Briefly: Antiproliferative activity against human KB cells up to 1 uM after 96 hrs in presence of 320 uM AICA by Cell-Titer blue assay. Type of assay: functional, cell-based. In a few lines: as §1
The target in assay [7] is T1, Trifunctional purine biosynthetic protein adenosine-3 (Homo sapiens) (UniProt P22102).
T1 sequence (whole entry): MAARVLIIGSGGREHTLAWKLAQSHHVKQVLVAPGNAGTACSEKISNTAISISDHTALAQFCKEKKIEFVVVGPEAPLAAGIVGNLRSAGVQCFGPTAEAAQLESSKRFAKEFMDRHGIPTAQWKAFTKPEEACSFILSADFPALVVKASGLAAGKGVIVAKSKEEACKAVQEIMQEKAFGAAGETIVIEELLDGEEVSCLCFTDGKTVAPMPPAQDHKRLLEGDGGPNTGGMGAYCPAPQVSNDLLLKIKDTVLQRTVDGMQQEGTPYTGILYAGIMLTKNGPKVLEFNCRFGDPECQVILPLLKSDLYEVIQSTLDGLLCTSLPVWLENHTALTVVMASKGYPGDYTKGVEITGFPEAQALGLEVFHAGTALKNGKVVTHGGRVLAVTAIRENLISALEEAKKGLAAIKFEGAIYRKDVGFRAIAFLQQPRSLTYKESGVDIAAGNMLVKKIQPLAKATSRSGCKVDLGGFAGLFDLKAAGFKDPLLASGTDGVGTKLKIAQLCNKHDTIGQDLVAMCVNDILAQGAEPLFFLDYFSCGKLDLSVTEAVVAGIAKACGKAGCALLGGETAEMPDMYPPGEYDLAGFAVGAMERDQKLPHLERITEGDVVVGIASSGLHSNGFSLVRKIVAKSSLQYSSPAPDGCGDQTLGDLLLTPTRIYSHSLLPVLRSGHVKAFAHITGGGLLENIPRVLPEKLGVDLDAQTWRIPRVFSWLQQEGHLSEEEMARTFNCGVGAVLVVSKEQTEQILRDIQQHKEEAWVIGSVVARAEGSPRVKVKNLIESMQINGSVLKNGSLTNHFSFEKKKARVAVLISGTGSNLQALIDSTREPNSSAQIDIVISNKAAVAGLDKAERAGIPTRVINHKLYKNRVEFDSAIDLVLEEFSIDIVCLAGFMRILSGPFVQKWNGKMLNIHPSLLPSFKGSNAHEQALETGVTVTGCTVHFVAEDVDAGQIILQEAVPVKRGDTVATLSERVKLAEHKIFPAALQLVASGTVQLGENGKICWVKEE
Description: Inhibition of GAFTase in human KB cells assessed as inhibition of [14C(U)glycine incorporation into [14C]formyl GAR preincubated for 30 mins followed by [14C](U)glycine addition and measured after 16 hrs. It counts as cell-based. In a few lines:
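KB cells adhered 24 h, then were washed and given drug (concentration range; DMSO controls) for 1 h in folate- and glutamine-depleted medium with 2 nM leucovorin. Azaserine 4 µM final was added for 30 min, then L-glutamine 2 mM and [14C(U)]glycine (0.1 mCi/L) for 16 h. TCA extracts yielded pmol [14C]formyl GAR/mg protein. IC50 relative to untreated controls, triplicates.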

The source made the active and inactive calls. The calls are words filed in the database; no cut-off is given here. A value given as a limit tells only on which side of the number the result lay.

Take `CN(Cc1cc2c(=O)[nH]c(N)nc2[nH]1)S(=O)(=O)c1ccc(C(=O)N[C@@H](CCC(=O)O)C(=O)O)cc1`: the IC50 in assay [1] was more than 1000 nM; in assay [2] it was 669 nM.
Taken in the same sequence, the figures for `CN(Cc1cc2c(=O)[nH]c(N)nc2[nH]1)C(=O)c1cccc(C(=O)N[C@@H](CCC(=O)O)C(=O)O)c1` were more than 1000 nM and 6.36 nM.
Taken in the same sequence, the figures for `CN(Cc1cc2c(=O)[nH]c(N)nc2[nH]1)C(=O)c1cc(C(=O)N[C@@H](CCC(=O)O)C(=O)O)cs1` were more than 1000 nM and 69.8 nM.
As to `Nc1nc2[nH]c(CCCc3ccc(C(=O)N[C@@H](CCC(=O)O)C(=O)O)cc3)cc2c(=O)[nH]1`, the outcome with KB [3] and in the assay on KB [6] was inactive. In addition, the outcome in the assay on KB [4] and with KB [5] was Active.
As for `Nc1nc2[nH]c(CCCc3ccc(C(=O)N[C@@H](CCC(=O)O)C(=O)O)s3)cc2c(=O)[nH]1`, the outcome in the assay on KB [3] and in the assay on KB [6] was inactive. Moreover, the outcome in the assay with KB [4] and in the assay with KB [5] was Active.
For `CN(Cc1cc2c(=O)[nH]c(N)nc2[nH]1)C(=O)c1ccc(C(=O)N[C@@H](CCC(=O)O)C(=O)O)s1`, the inhibition entry in assay [7] was “Active”. Moreover, the outcome with KB [3] was inactive. For the same molecule, the outcome in the assay on KB [4] and in the assay with KB [5] was Active. Further, the IC50 was more than 1000 nM in assay [1] and 4.23 nM in assay [2].
With `CN(Cc1cc2c(=O)[nH]c(N)nc2[nH]1)C(=O)c1ccc(C(=O)N[C@@H](CCC(=O)O)C(=O)O)cc1`, in assay [7], the inhibition result is “Active”. Besides, the result with KB [3] was inactive. Moreover, the result with KB [4] and with KB [5] was Active. In addition, the concentration for half-maximal inhibition (IC50) in assay [1] is more than 1000 nM; in assay [2], 1.4 nM.
Consider `CN(Cc1cc2c(=O)[nH]c(N)nc2[nH]1)C(=O)c1csc(C(=O)N[C@@H](CCC(=O)O)C(=O)O)c1`, for which the concentration for half-maximal inhibition (IC50) in assay [1] and in assay [2] was more than 1000 nM in each case.

In general, IC50 refers to the concentration at which inhibition is half-maximal.
